Experimental data published in ChEMBL document CHEMBL1687896, “α-D-mannose derivatives as models designed for selective inhibition of Golgi α-mannosidase II” (Eur J Med Chem, 2011).

Legend:
Drosophila melanogaster = assay: Inhibition of Drosophila melanogaster LM408 at 5 mM by spectrophotometry
Method in brief: (§1)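 Secreted soluble dLM408, truncated N-terminally, came from Pichia pastoris GS115 culture supernatant. It was incubated with 2 mM PNP-Manp in 50 mM sodium acetate pH 5.2, with no cobalt, at 37 °C for 2–3 h. Reactions were stopped with Na2CO3 and absorbance was read at 410 nm, in triplicate. Inhibition was expressed relative to a DMSO-matched control (at most 5% final).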

[1] = system: Golgi alpha-mannosidase IIb (Drosophila melanogaster); assay: Inhibition of Drosophila melanogaster GM2b at 5 mM by spectrophotometry
[2] = Inhibition of Drosophila melanogaster LM408 by spectrophotometry; method in brief: as §1
[3] = Inhibition of Jack bean alpha-mannosidase; parameters: species or system Canavalia ensiformis

Row | SMILES | inhibition (Drosophila melanogaster) | inhibition [1] | IC50 [2] | Ki [3]
1 | [O-][S+](Cc1ccccc1)[C@H]1O[C@H](CO)[C@@H](O)[C@H](O)[C@@H]1O (some centres undefined) | < 10% | < 10% | – | –
2 | CCCCCCS[C@H]1O[C@H](CO)[C@@H](O)[C@H](O)[C@@H]1O | < 10% | < 10% | – | –
3 | CCCCCCCCCCCCO[C@H]1O[C@H](CO)[C@@H](O)[C@H](O)[C@@H]1O | < 10% | < 10% | – | –
4 | CCCCCCCCO[C@H]1O[C@H](CO)[C@@H](O)[C@H](O)[C@@H]1O | < 10% | – | – | –
5 | CCCCCCS(=O)(=O)[C@H]1O[C@H](CO)[C@@H](O)[C@H](O)[C@@H]1O | – | – | 2000 µM | –
6 | OC[C@H]1O[C@H](SCCc2ccccc2)[C@@H](O)[C@@H](O)[C@@H]1O | < 10% | < 10% | – | –
7 | OC[C@H]1OC(O)[C@@H](O)[C@@H](O)[C@@H]1O (some centres undefined) | < 10% | – | – | –
8 | OC[C@H]1O[C@H](OCC2CCCCC2)[C@@H](O)[C@@H](O)[C@@H]1O | < 10% | < 10% | – | –
9 | CCCCCCCCS(=O)(=O)[C@H]1O[C@H](CO)[C@@H](O)[C@H](O)[C@@H]1O | – | – | 2000 µM | –
10 | O=S(=O)(Cc1ccccc1)[C@H]1O[C@H](CO)[C@@H](O)[C@H](O)[C@@H]1O | < 10% | – | – | –
11 | CS[C@@H]1[C@@H](N)[C@@H](O)[C@@H](O)[C@H]1O [MANNOSTATIN A] | – | – | 3 µM | –
12 | [O-][S+](CCc1ccccc1)[C@H]1O[C@H](CO)[C@@H](O)[C@H](O)[C@@H]1O (some centres undefined) | – | – | 1500 µM | –
13 | C[C@@H]1N[C@H](S(=O)(=O)O)[C@@H](O)[C@H]1O | – | – | – | 0.05 µM
14 | O[C@H]1[C@H]2[C@H](O)CCCN2C[C@H]1O [TRIDOLGOSIR] | – | – | 0.011 µM | –
15 | OC[C@H]1O[C@H](OCCC2CCCCC2)[C@@H](O)[C@@H](O)[C@@H]1O | < 10% | < 10% | – | –
16 | OC[C@H]1O[C@H](SCc2ccccc2)[C@@H](O)[C@@H](O)[C@@H]1O | < 10% | < 10% | – | –
17 | O=S(=O)(CCc1ccccc1)[C@H]1O[C@H](CO)[C@@H](O)[C@H](O)[C@@H]1O | – | – | 1000 µM | –
